TMEM16A act – activates or potentiates the mouse TMEM16A chloride channel | B-score at 10 µM | HEK293 TMEM16A/YFP-H148Q/I152L, iodide quench fluorescence; active compounds read low | AID 623877 | actives 0.3% (n = 340,000) | Q8BHY3;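 active = fluorescence-ratio B-score plate-corrected deviation score at least 3 library SD below zero, with starting fluorescence score within 5 deviations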;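 note: channel opened by trigger with iodide after compound preincubation; score built on the fluorescence ratio of max minus min over baseline; more negative score means more quench and so TMEM16A activation or potentiation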
Target sequence (Q8BHY3 whole entry, looked up): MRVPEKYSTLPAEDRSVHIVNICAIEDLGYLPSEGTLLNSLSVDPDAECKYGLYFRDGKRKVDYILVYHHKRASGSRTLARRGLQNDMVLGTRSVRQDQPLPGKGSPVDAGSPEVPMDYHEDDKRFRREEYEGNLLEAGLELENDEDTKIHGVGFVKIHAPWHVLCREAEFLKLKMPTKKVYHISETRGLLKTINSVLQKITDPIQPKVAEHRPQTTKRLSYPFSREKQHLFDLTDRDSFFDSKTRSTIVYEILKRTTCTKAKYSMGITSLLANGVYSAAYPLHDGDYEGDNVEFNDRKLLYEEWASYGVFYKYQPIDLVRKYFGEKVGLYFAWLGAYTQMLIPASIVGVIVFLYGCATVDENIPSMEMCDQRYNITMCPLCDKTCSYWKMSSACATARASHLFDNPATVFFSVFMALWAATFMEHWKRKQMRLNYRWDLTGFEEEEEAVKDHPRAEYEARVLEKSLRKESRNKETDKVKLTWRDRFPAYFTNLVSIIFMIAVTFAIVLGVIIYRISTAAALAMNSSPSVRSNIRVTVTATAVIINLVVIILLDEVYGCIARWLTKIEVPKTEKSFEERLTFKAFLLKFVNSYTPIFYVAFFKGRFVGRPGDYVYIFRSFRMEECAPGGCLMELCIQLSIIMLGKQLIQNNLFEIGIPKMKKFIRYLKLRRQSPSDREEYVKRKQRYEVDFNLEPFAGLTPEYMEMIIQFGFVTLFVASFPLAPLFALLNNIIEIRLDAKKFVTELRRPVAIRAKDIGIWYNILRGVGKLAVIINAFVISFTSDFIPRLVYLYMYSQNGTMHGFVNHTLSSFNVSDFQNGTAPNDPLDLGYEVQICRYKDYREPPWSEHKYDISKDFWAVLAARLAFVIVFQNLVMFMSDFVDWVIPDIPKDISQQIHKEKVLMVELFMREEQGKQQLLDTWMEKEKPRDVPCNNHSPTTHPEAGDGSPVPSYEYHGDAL
MC4R barr agon – human MC4R agonism via beta-arrestin; U2OS MC4R beta-arrestin complementation, luminescence; percent of melanotan II response, DMSO zero; activation, % at 8.9 µM; actives 0.98% (n = 360,000); AID 540308;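 active = activation above a per-plate cutoff, the mean activation of sample wells on that plate plus 3 SD, cut at about 8% in these data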
TMEM16A inh – mouse TMEM16A channel inhibition, primary screen; Q8BHY3; HEK293 TMEM16A/YFP iodide influx fluorescence, ionomycin; normalized B-score (activity score, 25-100; higher = stronger inhibition) at 10 µM; actives 1.2% (n = 310,000); AID 588511;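 active = ratio plate-corrected score three or more library SD toward inhibition, starting fluorescence score within five deviations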;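 note: score derived from kinetic fluorescence span divided by baseline fluorescence per well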
HTR2A ag – agonists of mouse serotonin 5-HT2A receptor (HTR2A); AID 624169; CHO-K1 mHTR2A beta-arrestin complementation, luminescence; percent of 30 µM serotonin response; P35363; activation, % at 7.6 µM; actives 0.66% (n = 360,000);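 active = activation above a run cutoff, the mean activation of all tested compounds plus 3 SD, cut at about 14% in these data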
beta cell repl – MIN6 beta-cell proliferation induction; proliferation, % at 10 µM; actives 0.29% (n = 330,000); MIN6 cells proliferation, ATPlite luminescence, 48 h; cells starved in 0.2% serum; 100% = growth in 10% serum; AID 2380;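 active = compounds whose signal lies at least 3.5 SD above the mean of all wells on their plate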
MC4R antagonist – antagonists of human melanocortin 4 receptor (MC4R); P32245; inhibition, % at 6.5 µM; actives 0.48% (n = 360,000); MC4R-expressing cells, MTII-stimulated cAMP, LANCE TR-FRET; AID 540295;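 active = inhibition above its plate's cutoff, the mean of tested wells on that plate plus 3 SD, cut at about 29% in these data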
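Material: U2OS-MC4R stable cell line | Reagent: Melanotan II challenge after compound preincubation | Doses: One concentration, 6.5 µM nominal | Incubation: 30-min compound preincubation, 1-h Melanotan II challenge, 1-h detection, room temperature | Signal: TR-FRET cAMP assay | Replicates: One well per compound, no replicates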
MC4R barr ag – human MC4R beta-arrestin agonism confirmation | shares compounds with MC4R barr agon | U2OS MC4R beta-arrestin recruitment, luminescence; scaled DMSO 0%, Melanotan II 100% | activation, % at 8.9 µM | actives 31% (n = 2,400);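 active = mean activation across replicates above the hit cutoff set in the earlier primary screen, cut at about 8% in these data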
MOR DOR agonist – OPRM1-OPRD1 heterodimer agonism counter-screen; shares compounds with MC4R barr agon; U2OS PathHunter beta-arrestin, beta-gal luminescence; percent of deltorphin B response, DMSO zero; activation, % at 9.2 µM; actives 5.8% (n = 2,400); AID 602194;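 active = mean activation across replicates exceeds the hit threshold derived in the earlier primary screen, cut at about 18% in these data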
Each line names hits and unclear results; the compound was inactive in the other large screens (follow-up assays come after a bar, where shown). Rows were chosen to be rich in hits. Some 3.4% of all compounds tested hit in one or more screens of this group.

Cc1ccccc1C(=O)Nc1cccc(NC(=S)NC(=O)c2cccs2)c1	none
Nc1ccc(N2CCN(c3ccc(F)cc3)CC2)cc1	none
N#Cc1cc(-c2ccc(Cl)cc2)cnc1Sc1ccc(F)cc1	MC4R barr agon 18 | MC4R barr ag inactive | MOR DOR agonist inactive
O=C(CCCC(=O)N(c1ccc(F)cc1)C(C(=O)NC1CCCC1)c1ccc(O)cc1)Nc1ccccn1 (centres undefined)	none
O=C(CCCc1ccncc1)c1ccccc1	none (no result: TMEM16A inh, beta cell repl)
CCc1ccc(CCC(=O)Nc2ncc(Cc3ccccc3Cl)s2)o1	MC4R barr agon 18 | MC4R barr ag 25 | MOR DOR agonist inactive
CCc1nnc(NC(=O)c2ccc(COc3cccc(C)c3)o2)s1	MC4R barr agon 14 | MC4R barr ag inactive | MOR DOR agonist inactive
Cc1ccc(C(=O)Nc2cccc(-c3cn4ccccc4n3)c2)cc1	none
COc1cccc(CNC(=O)[C@@H]2CCCN2C(=O)[C@H]2CCCCN2C(=O)c2cccc(Cl)c2)c1	none (no result: TMEM16A act, MC4R barr agon, TMEM16A inh, beta cell repl, MC4R antagonist)
O=C(Nc1ccc(O)c(-c2nc3ccccc3s2)c1)c1cccs1	MC4R barr agon 24 | MC4R barr ag inactive | MOR DOR agonist inactive
CC1Cc2ccccc2N1C(=O)CSc1nncs1 (centres undefined)	none (no result: TMEM16A inh)
CCC(=O)c1ccc(OCC(O)CN2CCN(S(=O)(=O)c3ccc(NC(C)=O)cc3)CC2)cc1 (centres undefined)	none
Clc1nc(Nc2ccc(N3CCOCC3)cc2)c2ccccc2n1	none
O=C(O)c1cc2c(ncc3c(=O)n(-c4ccccc4)[nH]c32)s1	none (no result: TMEM16A act, MC4R barr agon, TMEM16A inh, beta cell repl, MC4R antagonist)
COC(=O)C1(C(=O)OC)C/C=C\CCN(S(=O)(=O)c2ccccc2[N+](=O)[O-])CC1	none (no result: TMEM16A act, MC4R barr agon, TMEM16A inh, beta cell repl, MC4R antagonist)
Cc1sc2nc(CSc3cccc(C(F)(F)F)c3)[nH]c(=O)c2c1C	MC4R barr agon 16 | MC4R barr ag inactive | MOR DOR agonist inactive
O=C(CSc1ncnc2nc[nH]c12)Nc1nnc(SCc2ccc(Cl)c(Cl)c2)s1	MC4R barr agon 16 | MC4R barr ag inactive | MOR DOR agonist inactive
Cc1cc(C(C)(C)C)c(OC(=O)[C@@H]2OC(c3ccccc3)=C[C@H]2c2ccccc2)c(C(C)(C)C)c1	none (no result: TMEM16A inh)
COc1cc(OC)nc(Nc2nc(C(N)Cc3ccc(C(F)(F)F)cc3)cs2)n1 (centres undefined)	MC4R barr agon 29 (no result: TMEM16A act, TMEM16A inh, beta cell repl) | MC4R barr ag inactive | MOR DOR agonist inactive
CC1(C)OC2OC3C(CNCCO)OC(c4ccccc4)OC3C2O1 (centres undefined)	none (no result: TMEM16A inh, beta cell repl)
Cc1cc(C)nc(Nc2nc(C(N)Cc3ccc(F)cc3)cs2)n1 (centres undefined)	none (no result: TMEM16A act, TMEM16A inh, beta cell repl)
CCCCOc1ccc(/C=N/NC(=S)Nc2cc(C)ccc2C)cc1	MC4R barr agon 12 | MC4R barr ag inactive | MOR DOR agonist inactive
COCCCNC(=O)c1c(NC(=O)C2COc3ccccc3O2)sc2c1CCCC2 (centres undefined)	MC4R barr agon 11 | MC4R barr ag inactive | MOR DOR agonist inactive
CCCNc1c(NS(=O)(=O)c2ccc(C(C)(C)C)cc2)c(=O)oc2ccccc12	MC4R barr agon 11 | MC4R barr ag inactive | MOR DOR agonist inactive
O=C(CSc1nc(Cc2ccccc2)nc2ccccc12)Nc1ccc2c(c1)OCCO2	MC4R barr agon 14 | MC4R barr ag inactive | MOR DOR agonist inactive
CCCCCCC1(C)NC(=O)N(C(C)C(=O)Nc2ccc(N3CCOCC3)cc2)C1=O (centres undefined)	none (no result: TMEM16A inh)
COc1ccc(CNCCc2ccc(Cl)cc2)cc1OCc1ccccc1	MC4R barr agon 16, TMEM16A inh 100 | MC4R barr ag 24 | MOR DOR agonist inactive
Cc1nnc(SCC(=O)Nc2ccc(Oc3ccccc3)cc2)n1N	none
CN(C)CCN(C(=O)/C=C/c1cccs1)c1nc2c(F)cc(F)cc2s1	MC4R barr agon 21 | MC4R barr ag inactive | MOR DOR agonist inactive
COc1ccc(CN2C[C@@H](CO)O[C@@H](n3cnc4c(NCc5ccco5)ncnc43)C2)cc1	none (no result: TMEM16A act, TMEM16A inh, beta cell repl)
COc1cc(C(=O)NCCOc2cccc(C)c2)c(Br)c(OC)c1OC	none
CSc1ccc(CCNC(=O)CSc2ccsc2[N+](=O)[O-])cc1	MC4R barr agon 11 | MC4R barr ag inactive | MOR DOR agonist inactive
Cc1ccccc1NC(=O)c1cc2c(=O)n3cccc(C)c3nc2s1	MC4R barr agon 19 | MC4R barr ag inactive | MOR DOR agonist inactive
CC(=O)N1CCC(O)(c2ccc3c(c2)OCO3)CC1	none
CNC(=S)N/N=C/c1c(C)nn(-c2cccc(Cl)c2)c1Cl	MC4R barr agon 22 | MC4R barr ag inactive | MOR DOR agonist inactive
CCOc1ccc2nc(NC(=O)CSc3nc4cccnc4n3C)sc2c1	MC4R barr agon 16 | MC4R barr ag 8.9 | MOR DOR agonist inactive
COC(=O)[C@]12CCCCC=C1N(Cc1ccc(Cl)cc1Cl)C(=O)[C@H](CC(=O)N1CCCC1)C2	none (no result: TMEM16A act, MC4R barr agon, TMEM16A inh, beta cell repl, MC4R antagonist)
O=C(CCl)NC(Cc1ccccc1)C(=O)OCC(=O)c1ccc(-c2ccccc2)cc1 (centres undefined)	MC4R barr agon 14 (no result: TMEM16A inh, beta cell repl) | MC4R barr ag inactive | MOR DOR agonist inactive
Cc1cc2oc(C(=O)Nc3nonc3C)c(C)c2cc1C	MC4R barr agon 14 | MC4R barr ag inactive | MOR DOR agonist inactive
C=CCOc1ccc(/C=C/C(=O)OCc2csc(CC(=O)Nc3ccccc3C)n2)cc1	MC4R barr agon 15 (no result: TMEM16A inh) | MC4R barr ag 8.7 | MOR DOR agonist inactive
COc1ccc2sc(N(CCCN(C)C)C(=O)c3nc4ccccc4s3)nc2c1	MC4R barr agon 12 | MC4R barr ag 8.3 | MOR DOR agonist inactive
CCCNC(=O)CN1C(=O)c2ccccc2Sc2ncccc21	none
C=CCS/C(N)=N\N=C\c1c(O)ccc2ccccc12	none
C/C=C/C(=O)Nc1nnc(-c2ccccc2C)s1	MC4R barr agon 19 | MC4R barr ag inactive | MOR DOR agonist inactive
O=C(c1ccc(COc2ccc(Br)cc2)o1)N1N=C(C(F)F)CC1(O)C(F)F (centres undefined)	MC4R barr agon 11 | MC4R barr ag 22 | MOR DOR agonist inactive
COc1cc(OC)c(C(=O)OCC(=O)Nc2nnc(-c3ccccc3)o2)cc1OC	none (no result: TMEM16A inh)
CN(C)CCCN(C(=O)/C=C/c1cccs1)c1nc2ccc(F)cc2s1	MC4R barr agon 10 | MC4R barr ag 16 | MOR DOR agonist inactive
O=C(CCCCCn1c(=S)[nH]c2ccc(N3CCOCC3)cc2c1=O)NCc1ccc(Cl)cc1	MC4R barr agon 10 | MC4R barr ag inactive | MOR DOR agonist inactive
CCOC(=O)C1(C)CCN1C(=O)c1ccccc1OC(F)(F)F (centres undefined)	none (no result: TMEM16A act, TMEM16A inh, beta cell repl)
